Laboratory results published in ChEMBL document CHEMBL5528081 (J Med Chem, 2024).

Experiments:
[1] = Inhibition of Nef protein-dependent MHC-1 HLA-A2 down modulation in human CD4 positive T cells transduced with replication defective HIV containing GFP reporter (delta GPE) assessed as restoration of MHC-1 measured after 24 hrs by HLA-A2 staining based flow cytometry; assay type: cell-based, Human immunodeficiency virus, CD4+ T cell
[2] = (§1) Neutralization ratio, ratio of IC50 for Inhibition of V-ATPase-dependent lysosomal acidification in human CD4 positive T cells transduced with replication defective HIV containing GFP reporter (delta GPE) to IC50 for Inhibition of Nef protein-dependent MHC-1 HLA-A2 down modulation in human CD4 positive T cells transduced with replication defective HIV containing GFP reporter (delta GPE)
[3] = as §1, with “Therapeutic” for “Neutralization”, “Cytotoxicity against” for “Inhibition of V-ATPase-dependent lysosomal acidification in”; assay type: toxicity, cell-based; conditions: read-out: Ratio IC50
In short: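 Primary human CD4+ T cells (PBMC, CD8-depleted, PHA then IL-2 activated) spinoculated with VSV-G-pseudotyped ΔGPE reporter; 48 h later treated with serial dilutions in R10 + 50 U/mL IL-2, top 1000 nM.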

CD4+ T cell = conditions: Human immunodeficiency virus, dose 0.05-10 nM
[4] = Inhibition of V-ATPase-dependent lysosomal acidification in human CD4 positive T cells transduced with replication defective HIV containing GFP reporter (delta GPE) assessed as fluorescence of pH-sensitive Lysotracker dye incubated for 24 hrs by flow cytometry; assay type: cell-based; conditions: CD4+ T cell
In short: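 CD8-depleted PHA/IL-2-activated primary CD4+ T cells spinoculated with VSV-G-pseudotyped HIV ΔGPE, 48 h later plated 1×10^5/well and treated 24 h with serial dilutions (top 1000 nM, final IL-2 50 U/mL).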

[5] = Cytotoxicity against human CD4 positive T cells transduced with replication defective HIV containing GFP reporter (delta GPE) assessed as cell viability by measuring vital dye uptake incubated for 72 hrs by flow cytometric assay; assay type: toxicity, cell-based; conditions: for CC50 at 72 h: read-out: TC50
In short: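 Primary human PBMCs, CD8-depleted, PHA-L (10 ug/mL) then IL-2 activated; donor-matched mock-transduced cells plated 1×10^5/well in R10 with IL-2 (final 50 U/mL), compounds serially diluted from DMSO stocks (top 1000 nM), 72 h.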

[6] = Human immunodeficiency virus 1, CD4+ T cell, 24 h

Row | Compound | IC50 [1, 6] [nM] | Ratio IC50 [2] | selectivity ratio [3] | other results
1 | CO/C1=C\C(C)=C\[C@@H](C)[C@@H](O)[C@@H](C)C/C(C)=C/C=C/[C@H](OC)[C@@H]([C@@H](C)[C@@H](O)[C@H](C)[C@H]2C=C(O)[C@H](C)[C@@H](C(C)C)O2)OC1=O | 140 | 2.6 | 1.6 | 
2 | C/C=C/[C@H]1O[C@@](O)([C@@H](C)[C@H](O)[C@H](C)[C@H]2OC(=O)/C(OC)=C/C(C)=C/[C@@H](C)[C@@H](O)[C@@H](CC)[C@@H](O)[C@H](C)C/C(C)=C/C=C/[C@@H]2OC)C[C@@H](OC(C)=O)[C@@H]1C | 1.2 | 5.6 | 5.8 | 
3 | C=C/C=C/C(=O)O[C@@H]1C[C@](O)([C@@H](C)[C@H](O)[C@H](C)[C@H]2OC(=O)/C(OC)=C/C(C)=C/[C@@H](C)[C@@H](O)[C@@H](C)C/C(C)=C/C=C/[C@@H]2OC)O[C@H](C(C)C)[C@H]1C | 17 | 1.5 | 1.4 | 
4 | CCCCC(=O)O[C@@H]1C[C@](O)([C@@H](C)[C@H](O)[C@H](C)[C@H]2OC(=O)/C(OC)=C/C(C)=C/[C@@H](C)[C@@H](O)[C@@H](C)C/C(C)=C/C=C/[C@@H]2OC)O[C@H](C(C)C)[C@H]1C | 37 | 1.5 | 1.4 | 
5 | C/C=C/[C@H]1O[C@@](O)([C@@H](C)[C@H](O)[C@H](C)[C@H]2OC(=O)/C(OC)=C/C(C)=C/[C@@H](C)[C@@H](O)[C@@H](CC)[C@@H](O)[C@H](C)C/C(C)=C/C=C/[C@@H]2OC)C[C@@H](O[C@H]2C[C@@H](O)[C@H](OC(N)=O)[C@@H](C)O2)[C@@H]1C |  |  |  | inhibition (CD4+ T cell): Dose-Dependent Effect
6 | CO/C1=C\C(C)=C\[C@@H](C)[C@@H](O)[C@@H](C)C/C(C)=C/C=C/[C@H](OC)[C@@H]([C@@H](C)[C@@H](O)[C@H](C)[C@@]2(O)C[C@@H](OC(=O)c3ccccc3)[C@H](C)[C@@H](C(C)C)O2)OC1=O |  |  |  | IC50 [4]: 128 nM
7 | C/C=C/[C@H]1O[C@@](O)([C@@H](C)[C@H](O)[C@H](C)[C@H]2OC(=O)/C(OC)=C/C(C)=C/[C@@H](C)[C@@H](O)[C@@H](CC)[C@@H](O)[C@H](C)C/C(C)=C/C=C/[C@@H]2OC)C[C@@H](O[C@H]2C[C@@H](OC(C)=O)[C@H](OC(N)=O)[C@@H](C)O2)[C@@H]1C |  |  | 8.5 | 
8 | COc1cc2c(O)c3c(c(-c4ccc5c(c4)OCO5)c2cc1OC)C(=O)OC3 [DIPHYLLIN] | > 1000 |  |  | IC50 [4]: > 1000 nM; IC50 at 72 h [5]: > 1000 nM
9 | CO/C1=C\C(C)=C\[C@@H](C)[C@@H](O)[C@@H](C)C/C(C)=C/C=C/[C@H](OC)[C@@H]([C@@H](C)[C@@H](O)[C@H](C)[C@H]2C[C@@H](OC)[C@H](C)[C@@H](C(C)C)O2)OC1=O | 20 | 2.7 | 1.4 | 
10 | CO/C1=C\C(C)=C\[C@@H](C)C(=O)[C@@H](C)C/C(C)=C/C=C/[C@H](OC)[C@@H]([C@@H](C)[C@@H](O)[C@H](C)[C@@]2(O)C[C@@H](O)[C@H](C)[C@@H](C(C)C)O2)OC1=O |  |  |  | IC50 ([1]; cd4+ t cell): > 1000 nM
11 | CO[C@H]1/C=C/O[C@@]2(C)Oc3c(C)c(O)c4c(O)c(c(/C=N/N5CCN(C)CC5)c(O)c4c3C2=O)NC(=O)/C(C)=C\C=C\[C@H](C)[C@H](O)[C@@H](C)[C@@H](O)[C@@H](C)[C@H](OC(C)=O)[C@@H]1C [RIFAMPIN] | > 1000 |  |  | IC50 [4]: > 1000 nM; IC50 at 72 h [5]: > 1000 nM
12 | CO/C1=C\C(C)=C\[C@@H](C)[C@@H](O)[C@@H](C)C/C(C)=C/C=C/[C@H](OC)[C@@H]([C@@H](C)[C@@H](O)[C@H](C)[C@@]2(O)C[C@@H](O[C@@H]3O[C@@H](C)[C@H](O)[C@@H](O)[C@H]3OC)[C@H](C)[C@@H](C(C)C)O2)OC1=O |  |  |  | CC50 at 72 h [5]: 1.4 nM
13 | C/C=C/[C@H]1O[C@@](O)([C@@H](C)[C@H](O)[C@H](C)[C@H]2OC(=O)/C(OC)=C/C(C)=C/[C@@H](C)[C@@H](O)[C@@H](CC)[C@@H](OC(C)=O)[C@H](C)C/C(C)=C/C=C/[C@@H]2OC)C[C@@H](O[C@H]2C[C@@H](OC(C)=O)[C@H](OC(N)=O)[C@@H](C)O2)[C@@H]1C |  |  |  | inhibition (CD4+ T cell): Dose-Dependent Effect
14 | C/C=C/[C@H]1O[C@@](O)([C@@H](C)[C@H](O)[C@H](C)[C@H]2OC(=O)/C(OC)=C/C(C)=C/[C@@H](C)[C@@H](O)[C@@H](CC)[C@@H](O)[C@H](C)C/C(C)=C/C=C/[C@@H]2OC)C[C@@H](O[C@H]2C[C@@H](OC(C)=O)[C@H](OC(C)=O)[C@@H](C)O2)[C@@H]1C | 0.72 | 4.2 | 1.8 | 
15 | CCCCCCCCC(=O)O[C@@H]1C[C@](O)([C@@H](C)[C@H](O)[C@H](C)[C@H]2OC(=O)/C(OC)=C/C(C)=C/[C@@H](C)[C@@H](O)[C@@H](C)C/C(C)=C/C=C/[C@@H]2OC)O[C@H](C(C)C)[C@H]1C | 130 | 1.2 | 1.1 | 
16 | C/C=C/[C@H]1O[C@@](O)([C@@H](C)[C@H](O)[C@H](C)[C@H]2OC(=O)/C(OC)=C/C(C)=C/[C@@H](C)[C@@H](O)[C@@H](C)[C@@H](O)[C@H](C)C/C(C)=C/C=C/[C@@H]2OC)C[C@@H](O[C@H]2C[C@@H](OC(C)=O)[C@H](OC(N)=O)[C@@H](C)O2)[C@@H]1C | 0.66 | 21 | 8 | 
17 | CO/C1=C\C(C)=C\[C@@H](C)[C@@H](O)[C@@H](C)C/C(C)=C/C=C/[C@H](OC)[C@@H]([C@@H](C)[C@@H](O)[C@H](C)[C@@]2(OC)C[C@@H](O)[C@H](C)[C@@H](C(C)C)O2)OC1=O | 12 | 2.3 | 1.2 | 
18 | C/C=C/C=C/[C@H]1O[C@@](O)([C@@H](C)[C@H](O)[C@H](C)[C@H]2OC(=O)/C(OC)=C/C(C)=C/[C@@H](C)[C@@H](O)[C@@H](C)C/C(C)=C/C=C/[C@@H]2OC)C[C@@H](O[C@H]2C[C@@H](O)[C@H](O)[C@@H](C)O2)[C@@H]1C |  |  |  | CC50 at 72 h [5]: 1.3 nM
19 | CC[C@H]1OC(=O)[C@H](C)[C@@H](O[C@@H]2O[C@H](C)C[C@H](N(C)C)[C@H]2O)[C@@H](C)C[C@@H](C)C(=O)/C=C/[C@H]1C | > 1000 |  |  | IC50 [4]: > 1000 nM; IC50 at 72 h [5]: > 1000 nM
20 | C/C=C/[C@H]1O[C@@](O)([C@@H](C)[C@H](O)[C@H](C)[C@H]2OC(=O)/C(OC)=C/C(C)=C/[C@@H](C)[C@@H](O)[C@@H](CC)[C@@H](OC(C)=O)[C@H](C)C/C(C)=C/C=C/[C@@H]2OC)C[C@@H](OC(C)=O)[C@@H]1C | 3.6 | 5.4 | 2.5 | 
21 | CO/C1=C\C(C)=C\[C@@H](C)[C@@H](O)[C@@H](C)C/C(C)=C/C=C/[C@H](OC)[C@@H]([C@@H](C)[C@@H](O)[C@H](C)[C@H]2C[C@@H](O)[C@H](C)[C@@H](C(C)C)O2)OC1=O | 34 | 4.1 | 1.4 | 
22 | CO/C1=C\C(C)=C\[C@@H](C)C(=O)[C@@H](C)C/C(C)=C/C=C/[C@H](OC)[C@@H]([C@@H](C)[C@@H](O)[C@H](C)[C@@]2(O)CC(=O)[C@H](C)[C@@H](C(C)C)O2)OC1=O |  |  |  | IC50 ([1]; cd4+ t cell): > 1000 nM
23 | CNC(=O)O[C@@H](CC(C)C)c1nc([C@H]2OC(=O)/C(C)=C/C/C(C)=C/[C@@H](O)[C@@H](C)\C=C(C)/C=C(C)\C=C\[C@@H](O)[C@H](C)[C@H](OC)/C(C)=C/C=C/[C@@H]2C)cs1 [ARCHAZOLID A] |  |  |  | IC50 ([1]; cd4+ t cell): 0.47 nM
24 | CC[C@H]1OC(=O)C(C)C(O)[C@@H](C)C[C@@H](C)C(=O)/C=C/[C@H]1C (some centres undefined) | 350 |  |  | IC50 [4]: 1720 nM; IC50 at 72 h [5]: 140 nM
25 | C/C=C/[C@H]1O[C@@H]([C@@H](C)[C@H](O)[C@H](C)[C@H]2OC(=O)/C(OC)=C/C(C)=C/[C@@H](C)[C@@H](O)[C@@H](CC)[C@@H](O)[C@H](C)C/C(C)=C/C=C/[C@@H]2OC)C[C@@H](O)[C@@H]1C | 4.5 |  |  | 
26 | C/C=C/[C@H]1O[C@@](O)([C@@H](C)[C@H](O)[C@H](C)[C@H]2OC(=O)/C(OC)=C/C(C)=C/[C@@H](C)[C@@H](O)[C@@H](CC)[C@@H](OC(C)=O)[C@H](C)C/C(C)=C/C=C/[C@@H]2OC)C[C@@H](O[C@H]2C[C@@H](OC(C)=O)[C@H](OC(C)=O)[C@@H](C)O2)[C@@H]1C | 2.8 | 3.6 | 1.8 | 
27 | C/C=C/[C@H]1O[C@@H]([C@@H](C)[C@H](O)[C@H](C)[C@H]2OC(=O)/C(OC)=C/C(C)=C/[C@@H](C)[C@@H](O)[C@@H](CC)[C@@H](O)[C@H](C)C/C(C)=C/C=C/[C@@H]2O)C[C@@H](O)[C@@H]1C | 400 |  |  | 
